Active and inactive are the calls of the source. The rule behind the calls is not given here.

For the first data set, the system named is THP-1. Description: Induction of type-1 IFN signalling in human THP-1 cells assessed as increase in type-1 interferon-induced ISG54-ISRE promoter activity by measuring increase in transcriptional activity of luciferase reporter gene at 40 uM by secreted luciferase reporter gene assay relative to control. In kind it is cell-based. As to conditions: filed as activator. The method in brief: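 THP-1 monocytes carry an ISRE reporter (ISG54 minimal promoter with five ISRE elements) that drives a secreted luciferase. Each compound was tested at 40 μM. Luminescence was read and expressed as relative units normalized to a DMSO control, as mean ± standard deviation.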
With `O=C(c1ccc(C(F)(F)F)cc1)N1CCN(c2cccc(Cl)c2Cl)CC1`, the Activity was found to be 1.8 RU.
For the compound `O=C(Cc1cc(F)c(F)cc1F)N1CCN(c2cccc(Cl)c2Cl)CC1`, the Activity stood at 2.8 RU.
On the same count and under the same terms, the figure for `CC(C)NC(=S)N1CCN(c2cccc(Cl)c2Cl)CC1` is 1.2 RU; for `O=C(Nc1cccc(OC(F)(F)F)c1)N1CCN(c2cccc(Cl)c2Cl)CC1` it is 3 RU.
Still for that read-out and setting: in the case of `Fc1ccc(NC(=S)N2CCN(c3cccc(Cl)c3Cl)CC2)cc1` it was 1.3 RU; in that of `COc1cccc(NC(=O)N2CCN(c3cccc(Cl)c3Cl)CC2)c1`, 2.7 RU.
Same read-out and setting: in the case of `COc1ccc(C(=O)N2CCN(c3cccc(Cl)c3Cl)CC2)cc1` it was 3.7 RU; in that of `Cc1cc([N+](=O)[O-])ccc1C(=O)N1CCN(c2cccc(Cl)c2Cl)CC1`, 1.4 RU.
As for `O=C(c1ccc(Cl)cc1Cl)N1CCN(c2cccc(Cl)c2Cl)CC1`, the Activity is 2.3 RU.
Still for that read-out and setting: the figure for `S=C(Nc1ccc(Cl)cc1)N1CCN(c2cccc(Cl)c2Cl)CC1` is 1.2 RU.
For the compound `O=C(c1cccc(C(F)(F)F)c1)N1CCN(c2cccc(Cl)c2Cl)CC1`, the Activity is 2.8 RU.
The same measure, in the same setting: the figure for `COc1cc(OC)cc(C(=O)N2CCN(c3cccc(Cl)c3Cl)CC2)c1` is 1.9 RU; for `CCCCCCCCCCCCC(=O)N1CCN(c2cccc(Cl)c2Cl)CC1` it is 1.3 RU.
The same measure, in the same setting: in the case of `COc1cc(CC(=O)N2CCN(c3cccc(Cl)c3Cl)CC2)cc(OC)c1OC` it was 5.2 RU; in that of `O=C(c1cnccn1)N1CCN(c2cccc(Cl)c2Cl)CC1`, 2.5 RU; in that of `O=C(Nc1ccc(C(F)(F)F)cc1)N1CCN(c2cccc(Cl)c2Cl)CC1`, 3.9 RU.
Still for that read-out and setting: in the case of `S=C(Nc1ccc(Br)cc1)N1CCN(c2cccc(Cl)c2Cl)CC1` it was 0.4 RU.
For `S=C(Nc1cccc(Br)c1)N1CCN(c2cccc(Cl)c2Cl)CC1`, the Activity is 1.5 RU.
The same measure, in the same setting: the figure for `O=C(CCc1ccccc1C(F)(F)F)N1CCN(c2cccc(Cl)c2Cl)CC1` is 2.5 RU.
The same measure, in the same setting: in the case of `COc1ccc(NC(=O)N2CCN(c3cccc(Cl)c3Cl)CC2)cc1` it was 3.3 RU; in that of `O=C(Nc1ccc([N+](=O)[O-])cc1)N1CCN(c2cccc(Cl)c2Cl)CC1`, 1 RU; in that of `O=[N+]([O-])c1ccc(NC(=S)N2CCN(c3cccc(Cl)c3Cl)CC2)cc1`, 1.1 RU.
Same read-out and setting: in the case of `O=C(Nc1cccc(C(F)(F)F)c1)N1CCN(c2cccc(Cl)c2Cl)CC1` it was 3.3 RU; in that of `O=C(Nc1ccc(F)cc1)N1CCN(c2cccc(Cl)c2Cl)CC1`, 2.1 RU; in that of `O=C(Nc1ccc(OC(F)(F)F)cc1)N1CCN(c2cccc(Cl)c2Cl)CC1`, 4.2 RU.

Test system in another data set: not listed separately
Put plainly: Cytotoxicity against human THP-1 cells assessed as cell viability at 40 uM relative to control. In kind it is cell-based. As to conditions: read-out: Activity. The essentials:
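THP-1 viability was measured in parallel with the ISRE reporter readout after treatment with 40 μM of each compound. Results are given as mean ± standard deviation.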
`O=C(c1ccc(C(F)(F)F)cc1)N1CCN(c2cccc(Cl)c2Cl)CC1`: the viability at 40 µM amounted to 90%.
Regarding `O=C(Cc1cc(F)c(F)cc1F)N1CCN(c2cccc(Cl)c2Cl)CC1`, the viability at 40 µM stood at 101%.
For the compound `CC(C)NC(=S)N1CCN(c2cccc(Cl)c2Cl)CC1`, the viability at 40 µM worked out at 84%.
For `O=C(Nc1cccc(OC(F)(F)F)c1)N1CCN(c2cccc(Cl)c2Cl)CC1`, the viability at 40 µM was 70%.
Still for that read-out and setting: the figure for `Fc1ccc(NC(=S)N2CCN(c3cccc(Cl)c3Cl)CC2)cc1` is 81%.
Same read-out and setting: in the case of `COc1cccc(NC(=O)N2CCN(c3cccc(Cl)c3Cl)CC2)c1` it was 87%; in that of `COc1ccc(C(=O)N2CCN(c3cccc(Cl)c3Cl)CC2)cc1`, 81%.
Still for that read-out and setting: the figure for `Cc1cc([N+](=O)[O-])ccc1C(=O)N1CCN(c2cccc(Cl)c2Cl)CC1` is 84%; for `O=C(c1ccc(Cl)cc1Cl)N1CCN(c2cccc(Cl)c2Cl)CC1` it is 86%.
Take `S=C(Nc1ccc(Cl)cc1)N1CCN(c2cccc(Cl)c2Cl)CC1`: the viability at 40 µM was 99%.
In the case of `O=C(c1cccc(C(F)(F)F)c1)N1CCN(c2cccc(Cl)c2Cl)CC1`, the viability at 40 µM is 105%.
The same measure, in the same setting: the figure for `COc1cc(OC)cc(C(=O)N2CCN(c3cccc(Cl)c3Cl)CC2)c1` is 83%; for `CCCCCCCCCCCCC(=O)N1CCN(c2cccc(Cl)c2Cl)CC1` it is 89%.
On the same count and under the same terms, the figure for `COc1cc(CC(=O)N2CCN(c3cccc(Cl)c3Cl)CC2)cc(OC)c1OC` is 98%; for `O=C(c1cnccn1)N1CCN(c2cccc(Cl)c2Cl)CC1` it is 89%.
In the case of `O=C(Nc1ccc(C(F)(F)F)cc1)N1CCN(c2cccc(Cl)c2Cl)CC1`, the viability at 40 µM amounted to 61%.
The same measure, in the same setting: the figure for `S=C(Nc1ccc(Br)cc1)N1CCN(c2cccc(Cl)c2Cl)CC1` is 46%; for `S=C(Nc1cccc(Br)c1)N1CCN(c2cccc(Cl)c2Cl)CC1` it is 85%; for `O=C(CCc1ccccc1C(F)(F)F)N1CCN(c2cccc(Cl)c2Cl)CC1` it is 96%.
Still for that read-out and setting: the figure for `COc1ccc(NC(=O)N2CCN(c3cccc(Cl)c3Cl)CC2)cc1` is 98%; for `O=C(Nc1ccc([N+](=O)[O-])cc1)N1CCN(c2cccc(Cl)c2Cl)CC1` it is 90%.
Same read-out and setting: the figure for `O=[N+]([O-])c1ccc(NC(=S)N2CCN(c3cccc(Cl)c3Cl)CC2)cc1` is 97%; for `O=C(Nc1cccc(C(F)(F)F)c1)N1CCN(c2cccc(Cl)c2Cl)CC1` it is 76%; for `O=C(Nc1ccc(F)cc1)N1CCN(c2cccc(Cl)c2Cl)CC1` it is 95%.
Take `O=C(Nc1ccc(OC(F)(F)F)cc1)N1CCN(c2cccc(Cl)c2Cl)CC1`: the viability at 40 µM was determined as 96%.

Another data set deals with THP-1. Put plainly: Induction of type-1 IFN signalling in human THP-1 cells assessed as increase in IFNbeta secretion at 20 uM by ELISA. In kind it is cell-based. As to conditions: filed as activator. The essentials:
(§1)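 IFNβ and IP-10 released extracellularly from treated THP-1 cells were quantified by ELISA.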
(An ELISA detects its analyte on a solid surface through an enzyme-linked reagent.)
With `COc1cc(CC(=O)N2CCN(c3cccc(Cl)c3Cl)CC2)cc(OC)c1OC`, the outcome was Active.

A further data set relates to THP-1. Put plainly: Induction of type-1 IFN signalling in human THP-1 cells assessed as increase in IP-10 secretion at 20 uM by ELISA. The conditions noted are these: filed as activator. In kind it is cell-based. The method in brief:
as §1
Turning to `COc1cc(CC(=O)N2CCN(c3cccc(Cl)c3Cl)CC2)cc(OC)c1OC`, the result was Active.

The test system of the next data set is THP-1. Description: Induction of type-1 IFN signalling in human THP-1 cells assessed as increase in IFN-stimulated IFNbeta mRNA expression at 50 uM by qPCR analysis. The format is cell-based. As to conditions: filed as activator. Background: Quantitative PCR measures a nucleic acid by following its amplification.
In the case of `COc1cc(CC(=O)N2CCN(c3cccc(Cl)c3Cl)CC2)cc(OC)c1OC`, the result was Active.

The subject of a further data set is THP-1. Put plainly: Induction of type-1 IFN signalling in human THP-1 cells assessed as increase in IFN-stimulated CXCL10 mRNA expression at 50 uM by qPCR analysis. As to conditions: filed as activator. In kind it is cell-based.
Regarding `COc1cc(CC(=O)N2CCN(c3cccc(Cl)c3Cl)CC2)cc(OC)c1OC`, the result was Active.

The next data set relates to THP-1. Put plainly: Induction of type-1 IFN signalling in human THP-1 cells assessed as increase in IFN-stimulated IRF7 mRNA expression at 50 uM by qPCR analysis. In kind it is cell-based. As to conditions: filed as activator.
Turning to `COc1cc(CC(=O)N2CCN(c3cccc(Cl)c3Cl)CC2)cc(OC)c1OC`, the result was Active.

A further data set has as its system THP-1. Description: Induction of type-1 IFN signalling in human THP-1 cells assessed as increase in IFN-stimulated IFIT3 mRNA expression at 50 uM by qPCR analysis. In kind it is cell-based. As to conditions: filed as activator.
In the case of `COc1cc(CC(=O)N2CCN(c3cccc(Cl)c3Cl)CC2)cc(OC)c1OC`, the outcome was Active.

A further data set relates to THP-1. Description: Induction of type-1 IFN signalling in human THP-1 cells assessed as increase in IFN-stimulated OAS1 mRNA expression at 50 uM by qPCR analysis. The format is cell-based. As to conditions: filed as activator.
Consider `COc1cc(CC(=O)N2CCN(c3cccc(Cl)c3Cl)CC2)cc(OC)c1OC`, for which the outcome was Active.

Test system in another data set: not listed separately
Put plainly: Induction of type-1 IFN signalling in human THP-1 cells assessed as increase in type-1 IFN-induced ISG54-ISRE promoter activity by measuring increase in transcriptional activity of luciferase reporter gene by secreted luciferase reporter gene assay. In kind it is cell-based.
Conditions: not given
The method in brief: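 The THP-1 secreted-luciferase ISRE reporter (ISG54 minimal promoter plus five ISREs) was tested across a dose range. Luminescence was read as fold change over control. EC50 was calculated and Emax was interpolated from the dose-response curve.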
Consider `COc1cc(CC(=O)N2CCN(c3cccc(Cl)c3Cl)CC2)cc(OC)c1OC`, for which the EC50 (commonly the concentration at which the effect is half-maximal) was found to be 13.1 µM.

A further data set deals with THP-1. Description: Cytotoxicity against human THP-1 cells assessed as cell viability at 2.5 to 40 uM. In kind it is cell-based. The conditions noted are these: thp-1, 40 µM, dose 2.5-40 µM. The method in brief:
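THP-1 viability was tested across a range of treatment concentrations up to 40 µM, alongside the ISRE reporter dose-response.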
Take `COc1cc(CC(=O)N2CCN(c3cccc(Cl)c3Cl)CC2)cc(OC)c1OC`: the Activity result was “Non-Toxic”.

Source of the values: ChEMBL document CHEMBL4699581, “Design, synthesis, and biological evaluation of N-arylpiperazine derivatives as interferon inducers” (Bioorg Med Chem Lett, 2020).
